Source: paper PMC5542026 (Cell, 2017)
Values after ≈ are worked out from the molar mass of the structure shown. *1 amine or outer side, *2 acyl side, *3 side chain or, on linkers, in order; H or OH if unused. Where a SMILES comes first, the peptide text is derived from it. Bridges are numbered along the chain shown (N, C = ends). [ ]: non-standard residue; d: D form. The star is where a group is joined. X2 = C[C@H](Oc1ccc([C@H](N[*:1])C(=O)[*:2])cc1)[C@@]1(/C=C/C(=O)[*:3])CO1; X1 = CC(C)[C@H](O)[C@H](C)C(=O)*; aIle = CC[C@@H](C)[C@H](N)C(=O)O; dNMeF = CN[C@H](Cc1ccccc1)C(=O)O; aThr = C[C@H](O)[C@H](N)C(=O)O

Assays:
[1] = tested on: E. coli strain D21f2tolC; experiment: Broth-microdilution MIC, wild-type parent; assay type: cell-based; settings: LB broth, 16 h, growth inhibited by >90%
[2] = biological target: bacterial RNAP (Escherichia coli, UniProt P0A8T7+P0A8V2); experiment: RNAP-inhibitory activity in vitro; assay type: biochemical, E. coli; S. aureus; B. subtilis; settings: read-out: IC50, inhibition of bacterial RNAP
[3] = tested on: S. pyogenes strain ATCC 12344; experiment: Spontaneous resistance rate, Luria-Delbrück fluctuation assays; assay type: cell-based; settings: compared with Rif
Procedure, shortened: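 Luria-Delbrück fluctuation assay. ~1×10^9 cfu S. pyogenes ATCC 12344 per plate were plated on Todd Hewitt agar (1.5% agar) containing 64 or 128 μg/ml test compound, or 1 or 2 μg/ml rifampicin. Colonies were counted after 24 h at 37°C, with at least six independent determinations each.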

[4] = biological target: T1, E. coli RNAP (Escherichia coli, UniProt P0A8T7+P0A8V2); experiment: Nucleotide addition in transcription elongation; assay type: biochemical; settings: 500 μM PUM
Procedure, shortened: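 Run per an earlier published protocol. Reactions contained no inhibitor, the test compound, 2 μM rifampicin or 100 μM lipiarmycin as comparator.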

[5] = tested on: S. pyogenes C203; experiment: Mouse Streptococcus pyogenes peritonitis model; assay type: in vivo
Procedure, shortened: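 Female ICR mice (23–25 g) were acclimatised for one week at 23±2°C and 55±10% humidity. They were infected intraperitoneally with 4×10^3 cfu S. pyogenes C203 in 0.5 ml saline containing 1% peptone. Groups of eight, randomised and unblinded, received 2.5-fold test compound dilutions in 5% dextrose by one of three regimens: i.v. at 10 min and 6 h (total 3.2–50 mg/kg); single i.v. at 10 min; or single s.c. at 10 min (each total 1.024–40 mg/kg).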

[6] = biological target: T2, E. coli RNAP σ^70 holoenzyme (Escherichia coli, UniProt P0A8T7+P0A8V2); experiment: Nucleotide addition at elevated NTP concentrations; assay type: biochemical; settings: 6 μM PUM; 10–500 μM varied NTP
[7] = biological target: T2, E. coli RNAP σ^70 holoenzyme; experiment: Multiple-nucleotide-addition reactions; assay type: biochemical; settings: 10 μM NTPs
[8] = biological target: T2, E. coli RNAP σ^70 holoenzyme; experiment: Nucleotide addition on standard and U-less cassette templates; assay type: biochemical; settings: standard vs U-less cassette template; 0–20 μM PUM
[9] = biological target: T2, E. coli RNAP σ^70 holoenzyme; experiment: Formation of RNAP-promoter open complex; assay type: biochemical; settings: 500 μM PUM
[10] = tested on: S. pyogenes Rif-resistant mutants; experiment: Cross-resistance of Rif-resistant mutants to PUM; assay type: cell-based; settings: Figs. 1B–C,E
Procedure, shortened: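 S. pyogenes mutants were selected on Todd Hewitt agar with rifampicin at 0.1–2 μg/ml (1–16x MIC) and sequenced. Thirteen mutants and the isogenic wild-type parent were grown in Todd Hewitt broth at 37°C in 7% CO2/6% O2/4% H2/83% N2 to OD600 0.4–0.8. They were tested by broth microdilution with a 2-fold test compound series (0 or 1.56–100 μg/ml) for 16 h at 37°C. MIC was taken at >90% growth inhibition.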

[11] = tested on: S. pyogenes PUM-resistant mutants; experiment: Resistance levels of spontaneous PUM-resistant mutants; assay type: cell-based; settings: substitutions at β residues 565, 681, and 684, and β′ residue 786
[12] = tested on: S. pyogenes ATCC 12344; experiment: Broth-microdilution MIC, wild-type parent; assay type: cell-based; settings: Todd Hewitt broth, 16 h, growth inhibited by >90%
[13] = biological target: T1, E. coli RNAP; experiment: Nucleotide addition in transcription initiation; assay type: biochemical; settings: 500 μM PUM
Procedure, shortened: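 Run per an earlier published protocol, labelled with 5 μM [α32P]UTP (3 Bq/fmol). Reactions contained no inhibitor, the test compound, 2 μM rifampicin or 100 μM lipiarmycin.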

[14] = tested on: human serum proteins; experiment: Growth-curve assays in absence and presence of 30% human serum; assay type: in vitro ADME
[15] = tested on: S. pyogenes strain L49 or S. pneumoniae strain L44; experiment: Checkerboard interaction assays PUM + Rif; assay type: cell-based; settings: FICI
[16] = tested on: Staphylococcus simulans strain M22; experiment: Effects on macromolecular synthesis; assay type: cell-based; settings: PUM 100–200 μM
Procedure, shortened: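 Staphylococcus simulans M22 was grown in 0.5x Mueller Hinton II broth at 37°C with shaking to OD600 0.5, then diluted to OD600 0.1–0.2. [2-14C]-thymidine was added at 6 kBq/ml for 15 min, and the culture was split. One half received test compound (final 100–200 μM). Samples taken at 0, 10, 20 and 40 min were quenched in ice-cold 10% TCA/1 M NaCl and held 30–60 min on ice.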

[17] = tested on: S. pyogenes and E. coli resistant mutants; experiment: Cross-resistance between PUM and Lpm, Myx, Stl, CBR703, Sal; assay type: cell-based
[18] = biological target: [565Glu→Asp]β-RNAP σ^70 holoenzyme (Escherichia coli, UniProt P0A8T7+P0A8V2, E565D); experiment: Fluorescence-detected transcription assay, mutant RNAP; assay type: biochemical, E. coli
[19] = tested on: E. coli GE-resistant mutants; experiment: Cross-resistance of GE-resistant mutants to PUM; assay type: cell-based
[20] = biological target: E. coli RNAP core enzyme (Escherichia coli, UniProt P0A8T7+P0A8V2); experiment: Single-nucleotide-addition reactions; assay type: biochemical; settings: 25 μM PUM; 2.5 μM NTPs
Procedure, shortened: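 Elongation complexes were assembled on nucleic-acid scaffolds, annealed 5 min at 95°C and step-cooled to 4°C in 5 mM Tris-HCl pH 7.7, 200 mM NaCl, 10 mM MgCl2. Steps at 37°C: 10 min preincubation, 5 min with compound (0 or 25 μM), 5 min with single NTP.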

[21] = tested on: E. coli D21f2tolC with plasmid-encoded RNAP β/β′ derivatives; experiment: E. coli plasmid-based resistance assay; assay type: cell-based; settings: substitutions β565 Glu→Gly and β681 Met→Lys
Procedure, shortened: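 E. coli transformants were grown from single colonies in LB with 200 μg/ml ampicillin at 37°C with shaking to OD600 0.4–0.8. They were induced with 1 mM IPTG for 1 h. About 2×10^5 cells were added to wells holding a 2-fold dilution series of test compound in the same medium (final 0 or 25–4000 μg/ml) and incubated 16 h at 37°C with shaking.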

[22] = tested on: E. coli strain D21f2tolC; experiment: MIC on LB agar; assay type: cell-based; settings: E. coli D21f2tolC plated on LB agar

`ONC(=Nc1ccccc1)c1cccc(C(F)(F)F)c1` [CBR703] was tested, and the MICwild-type [1] was 6.25 µg/mL.

With `NC(=O)CC[C@@H](C(=O)NC[C@H]1O[C@@H](c2c[nH]c(=O)[nH]c2=O)[C@H](O)[C@@H]1O)N(O)C(=O)CN=C(N)N` [PUM, pseudouridimycin] the IC50 [2] was 100 nM, the spontaneous resistance rates [3] was “an order-of-magnitude lower than those of Rif” and the “effect on nucleotide addition in transcription elongation” value [4] was “Inhibition by PUM of nucleotide addition in transcription elongation”. The “ED50 (dose yielding 50% survival at 7 days)” value [5] was 9 mg/kg, the “effect of high NTP concentrations on transcription inhibition” value [6] was “high concentrations of UTP–but not high concentrations of GTP, ATP, or CTP–overcome transcription inhibition by PUM” and the “nucleotide specificity of inhibition, multiple-nucleotide addition” value [7] was “inhibits incorporation of U, but not G, A, or C”. The “template dependence of transcription inhibition” value [8] was “inhibits transcription only on templates that direct incorporation of U”, the “effect on formation of catalytically-competent RNAP-promoter open complex, RPo” value [9] was “Absence of inhibition” and the “cross-resistance with Rif” value [10] was “no cross-resistance”. For the same compound, the “PUM-resistance (MIC/MICwild-type)” value [11] was no less than 4 x, the MICwild-type [12] was 6.25 µg/mL and the “effect on nucleotide addition in transcription initiation” value [13] was “Inhibition by PUM of nucleotide addition in transcription initiation”. For the same compound, the MICwild-type [1] was 400 µg/mL, the “antibacterial activity in absence versus presence of human serum” value ([14]; 30% human serum, Fig. 1C rows 1–4) was “Identical results” and the unbound fraction ([14]; human serum proteins, inferred from 30% human serum assays) was ~ 100%. The “antibacterial activity when co-administered with Rif” value [15] was “additive antibacterial activity”, the “effect on DNA synthesis ([14C]-thymidine incorporation)” value [16] was “little or no inhibition of DNA synthesis” and the “effect on RNA synthesis ([3H]-uridine incorporation)” value [16] was “rapid and strong inhibition of RNA synthesis”. For the same compound, the “effect on protein synthesis ([14C]-isoleucine incorporation)” value [16] was “slower and weaker inhibition of protein synthesis”, the “cross-resistance with Lpm, Myx, Stl, CBR703, and Sal” value [17] was “does not exhibit cross-resistance” and the “inhibition of purified RNAP containing β565 Glu→Asp” value [18] was “PUM-resistant phenotype”. The “cross-resistance with GE” value [19] was “partial cross-resistance”, the “nucleotide specificity of inhibition, single-nucleotide addition” value [20] was “inhibits incorporation of U, but not G, A, or C” and the “resistance (MIC/MICwild-type)” value [21] was no less than 4 x. The “MIC under these conditions” value [22] was roughly 800 µg/mL (≈ 1640 µM).

With `CO[C@H]1/C=C/O[C@@]2(C)Oc3c(C)c(O)c4c(O)c(c(/C=N/N5CCN(C)CC5)c(O)c4c3C2=O)NC(=O)/C(C)=C\C=C\[C@H](C)[C@H](O)[C@@H](C)[C@@H](O)[C@@H](C)[C@H](OC(C)=O)[C@@H]1C` [Rif, rifampin] the MICwild-type [12] was 0.098 µg/mL and the MICwild-type [1] was 0.20 µg/mL.

Work on `CCCC/C(C)=C/C=C(\C)C(=O)c1c(O)cc([C@H](C)CC/C=C/NC(=O)OC)oc1=O` [myxopyronin B] yielded an MICwild-type [12] of 6.25 µg/mL and an MICwild-type [1] of 0.20 µg/mL.

Work on `CC[C@@H](C)[C@@H]1NC(=O)[C@H](NC(=O)[C@@H](C)[C@@H](O)C(C)C)[C@H](C)OC(=O)[C@H]2COC(=O)CNC(=O)/C=C/[C@@]3(CO3)[C@H](C)Oc3ccc(cc3)[C@H](NC1=O)C(=O)N(C)[C@H](Cc1ccccc1)C(=O)N[C@@H]([C@H](C)O)C(=O)N2` [salinamide A] (X1-[dT][aIle][X2][dNMeF][aThr][dS]; ester 1-C; linker 3-6 via G) yielded an MICwild-type [1] of 0.049 µg/mL.

For `CNC(=O)[C@@H](C)[C@H]1C(=O)/C(=C(O)/C=C/C(C)=C/[C@@H](C)[C@H]2O[C@@]3(C)O[C@H](C=C[C@@]34CO4)[C@@H]2C)C(=O)N1[C@@H]1CC[C@H](O)[C@H](C)O1` [streptolydigin], the MICwild-type [12] was 3.13 µg/mL and the MICwild-type [1] was 3.13 µg/mL.

Work on GE23077 yielded an MICwild-type [1] of 500 µg/mL.

lipiarmycin A3 was tested, and the MICwild-type [12] was 6.25 µg/mL and the MICwild-type [1] was 1.56 µg/mL.
